# From PubChem
# An excerpt weighted towards active compounds, which were near 3.4% of everything screened.
# VIM-2 inh: blocks Pseudomonas aeruginosa VIM-2 metallo-beta-lactamase; purified VIM-2, nitrocefin hydrolysis, epi-absorbance fluorescence; AID 1527; 290,000 tested, 0.89% active; inhibition, % at 5.6 µM;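 active = inhibition above the mean of all tested compounds plus 3 SD, cutoff set per screening run, cut at about 7.5% in these data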;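 note: red hydrolysis product quenches plate fluorescence so inhibitors raise well fluorescence; 0% = enzyme with DMSO and 100% = DMSO without enzyme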
# IMP-1 inh: blocks Pseudomonas aeruginosa IMP-1 metallo-beta-lactamase. inhibition, % at 5.6 µM. 290,000 tested, 0.45% active. purified IMP-1, nitrocefin hydrolysis, epi-absorbance fluorescence. AID 1556;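 active = inhibition above the mean plus 3 SD of all compounds in the same screening run, cut at about 4.5% in these data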;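 note: 0% = IMP-1 with DMSO and 100% = DMSO wells lacking enzyme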
#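 System: Purified IMP-1 | Read-out basis: Percent enzyme inhibition | Controls: IMP-1 with DMSO as 0%, enzyme-free DMSO as 100% | Replicates: One well per compound | Doses: 5.6 µM nominal single concentration | Detection: Epi-absorbance fluorescence, 480 nm excitation, 530 nm emission | Incubation: 25 °C, 15 min preincubation, 25 min reaction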
# CHT inh: human CHT choline transport inhibition; Q9GZV3; CHT-expressing cells, membrane potential dye, choline response; stronger effect = lower value; B-score at 10 µM; 310,000 tested, 0.86% active;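 active = B-score over 3 SD under the library average, and starting fluorescence ratio not unusually high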;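 note: choline stimulus applied at its EC90 after an EC20 pre-addition; B-score computed on integrated fluorescence ratio after choline addition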
# Target sequence (Q9GZV3 whole entry, looked up): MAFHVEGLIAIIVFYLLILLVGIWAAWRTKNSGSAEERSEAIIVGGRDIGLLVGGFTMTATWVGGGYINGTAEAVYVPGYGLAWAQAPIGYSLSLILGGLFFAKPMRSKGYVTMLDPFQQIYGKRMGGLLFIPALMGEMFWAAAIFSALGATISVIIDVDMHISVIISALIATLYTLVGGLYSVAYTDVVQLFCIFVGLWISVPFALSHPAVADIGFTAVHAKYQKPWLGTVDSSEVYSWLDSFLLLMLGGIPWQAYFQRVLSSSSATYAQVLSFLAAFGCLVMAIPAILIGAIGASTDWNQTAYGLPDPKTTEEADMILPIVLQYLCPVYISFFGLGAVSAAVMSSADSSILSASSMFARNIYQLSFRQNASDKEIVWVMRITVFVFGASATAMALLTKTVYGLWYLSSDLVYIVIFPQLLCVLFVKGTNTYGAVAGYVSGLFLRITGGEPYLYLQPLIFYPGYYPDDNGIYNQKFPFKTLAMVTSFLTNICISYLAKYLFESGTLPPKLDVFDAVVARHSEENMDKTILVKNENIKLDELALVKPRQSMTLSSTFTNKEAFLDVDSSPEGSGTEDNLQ
# ANO1 activ: activates or potentiates the mouse TMEM16A chloride channel. Q8BHY3. HEK293 TMEM16A/YFP-H148Q/I152L, iodide quench fluorescence; stronger effect = lower value. B-score at 10 µM. 340,000 tested, 0.3% active;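 active = fluorescence-ratio B-score plate-corrected deviation score at least 3 library SD below zero, with starting fluorescence score within 5 deviations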;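 note: channel opened by trigger with iodide after compound preincubation; score built on the fluorescence ratio of max minus min over baseline; more negative score means more quench and so TMEM16A activation or potentiation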
# CHT allo act: allosterically activates the human high affinity choline transporter; B-score at 10 µM; CHT-expressing cells, membrane potential dye, choline EC20; stronger effect = higher value; LV-AA mutant CHT in HEK293 cells; Q9GZV3; 310,000 tested, 0.49% active;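 active = initial fluorescence not abnormally high and integrated response B-score, plate-corrected, over 3 SD above library mean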
# ANO1 block: blocks the mouse calcium-activated chloride channel TMEM16A | normalized B-score (activity score, 25-100; higher = stronger inhibition) at 10 µM | 310,000 tested, 1.2% active | Q8BHY3 | HEK293 TMEM16A/YFP iodide influx fluorescence, ionomycin;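 active = ratio plate-corrected score three or more library SD toward inhibition, starting fluorescence score within five deviations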;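 note: score derived from kinetic fluorescence span divided by baseline fluorescence per well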
# Numbers without * were called inactive; i = inactive; x = no result shown.
SMILES,VIM-2 inh,IMP-1 inh,CHT inh,ANO1 activ,CHT allo act,ANO1 block
Cc1ccc2[nH]c3c(=O)n(CC(=O)N4CCN(C)CC4)ncc3c2c1,6,-3,i,i,i,i
COc1ccc(Cl)cc1C(=O)Nc1ccc(NC(C)=O)cc1,-2,-2,i,i,i,i
c1ccc(-c2nnc3nc(N4CCCCC4)nc(N4CCCCC4)n23)cc1,x,x,x,i,x,x
O=C(Nc1ncc([N+](=O)[O-])s1)c1ccc2c(c1)OCO2,-3,-3,i,i,i,100*
Cc1ccc(C(=O)N/C(=C\c2ccc(-c3ccc(Br)cc3)o2)C(=O)NCCCN(C)C)cc1,1,-1,i,-8.2*,i,i
CC1=NN(c2ccc(Cl)c(C(=O)O)c2)C(=O)/C1=C\c1ccc(-c2ccc(C(=O)O)cc2)o1,-2,7.7*,x,i,x,x
O=c1cc(-c2cc3ccccc3o2)c2cc(O)ccc2o1,-1,-2,i,i,i,i
COC(=O)c1ccc(Oc2nc(NC(C)(C)C)nc(N3CCOCC3)n2)cc1,-3,-1,i,x,i,i
Cc1ccc(CC2CC(=O)N(c3nc4ccccc4n3C)C2=O)cc1 (stereo unspecified),-2,14*,i,i,i,i
CCC(C)Nc1nc2c(c(=O)[nH]c(=O)n2C)n1CCOc1ccccc1 (stereo unspecified),-3,-1,i,x,i,i
O=C(NCCC1=CCCCC1)c1ccc(Cl)c(S(=O)(=O)N2CCCCC2)c1,-2,-1,i,i,i,25*
COc1ccc(N2CCN(C(=O)CSc3nnc4n3C(C)(C)Cc3ccccc3-4)CC2)cc1,-2,-2,i,i,i,25*
CCn1cc(C(=O)OCc2cccc(Br)c2)c(=O)c2ccc(C)nc21,-2,-6,i,i,i,i
NC(=O)C1CCN(c2nc(-c3ccccc3-c3ccccc3)cs2)CC1,x,x,x,i,x,x
O=C(NCC1CCCO1)C1CCN(C2CCN(C(=O)CC3CCCC3)CC2)CC1 (stereo unspecified),-3,-1,i,-6.6*,i,i
CN1CCS/C1=C\C=C1/SC(=S)N(CC(=O)O)C1=O,5,3,x,i,x,x
Cc1ccc(/C=C2/C(=O)ON=C2c2ccccc2)o1,0,-2,i,i,i,25*
COc1cc(NC(=O)CSc2ncnc3c2cnn3Cc2ccccc2)cc(OC)c1,-1,4.5*,i,i,i,i
CCN(C(=O)CSc1ncnc2sc(C)c(C)c12)C1CCS(=O)(=O)C1 (stereo unspecified),3,-1,i,-40*,i,i
COCCC(=O)N1CCCC(C(=O)c2ccccc2SC)C1 (stereo unspecified),-2,19*,i,i,i,i
CC(=O)c1cnc(Nc2nc(C)c3ccc(C)cc3n2)nc1C,-2,-5,i,i,i,i
CCOC(=O)Cc1csc(SCC(=O)NC2CCCC2)n1,x,x,x,i,x,x
NS(=O)(=O)c1ccc(CCNC(=O)CCS(=O)(=O)c2ccc(Br)cc2)cc1,-1,7.8*,i,i,i,i
Cc1cc(SCC(=O)Nc2cccc(S(=O)(=O)NC3=NCCCCC3)c2)nc2ccccc12,4,-1,i,-5.4*,i,i
CN(CC(=O)Nc1ccc(Cl)cc1)C(=O)CCc1nc2sc3c(c2c(=O)[nH]1)CCCC3,x,x,i,i,i,i
SMILES,VIM-2 inh,IMP-1 inh,CHT inh,ANO1 activ,CHT allo act,ANO1 block
CCn1c(Oc2ccc(F)cc2)nc2c1c(=O)n(C)c(=O)n2C,-4,-2,i,i,i,i
Cc1cc(OCC(=O)OCC(=O)N2CCc3ccccc3C2)ccc1Cl,x,x,x,i,x,x
CCC(=O)c1ccc(OCc2ccc(C(=O)c3ccccc3)cc2)cc1,-2,-2,i,i,i,i
CS(=O)(=O)Nc1ccccc1C(=O)NCCSCc1ccccc1,-1,-1,i,i,i,i
C=C1C(=O)O[C@H]2C[C@]3(C)C([C@@H](OC(=O)/C(C)=C/C)[C@H]12)[C@](C)(O)CC[C@H]3O (stereo partly specified),-4,-2,i,i,i,i
C[C@@H]1CC[C@]2(C(=O)O)CC[C@]3(C)C(=CCC4[C@]56CC[C@@](O)(OC5)C(C)(C)C6CC[C@]43C)C2[C@H]1C (stereo partly specified),x,x,i,i,i,100*
S=C(Nc1cccc(Cl)c1)Nc1ccccc1Oc1ccccc1,-6,-1,i,i,i,100*
C=CCc1cccc2cc(C(=O)Nc3cccc(C(=O)O)c3)c(=O)oc12,-2,-1,-6.5*,x,i,i
CCOc1ccc(NS(=O)(=O)c2ccc(C(=O)N3CCCC(C)C3)cc2)cc1 (stereo unspecified),x,x,i,i,i,100*
CCC(C)n1c(=N)c(C#N)cc2c(=O)n3cc(C)ccc3nc21 (stereo unspecified),0,-3,i,i,i,i
O=C1C2CC=C(Cl)CC2C(=O)N1CCc1c[nH]c2ccccc12 (stereo unspecified),0,-1,i,i,i,i
CC(C)Oc1ccc(CNC(=O)CC(c2ccccc2)c2cc(Cl)ccc2O)cc1 (stereo unspecified),-3,-3,i,i,i,100*
Cc1sc2nc(CN3CCCC3)nc(N3CCN(S(=O)(=O)c4cccc(F)c4)CC3)c2c1C,x,x,x,i,x,x
CC1CCN(C(=O)COC(=O)c2cc3ccccc3oc2=O)CC1,x,x,x,i,x,x
